Here are results for 8 molecules from ChEMBL document CHEMBL3588850, “Multivalent Amino Sugars to Recognize Different TAR RNA Conformations” (Medchemcomm, 2014).

Activity calls are given as the source filed them. The calls are words filed in the database; no cut-off is given here.

Experiment [1] concerns Nucleic Acid. In words: Binding affinity to wild type HIV1 TAR RNA assessed as association constant at pH 6.8 by ethidium bromide displacement assay based Scatchard analysis method. The experiment is classed as nucleic-acid assay. The following applies: Human immunodeficiency virus 1. The method, boiled down: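 Ethidium bromide displacement: 5 μM EtBr with TAR RNA at 200 nM/strand (under 20% of EtBr bound) in 100 mM KCl, 10 mM SC, 0.5 mM EDTA, pH 6.8. Ligand added in concentrated aliquots, at most 4% v/v. Excitation 545 nm, emission 580–660 nm, intensity at 610 nm. Association constant obtained by Scatchard analysis of the titration data.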

Experiment [2] concerns the target Nucleic Acid. Briefly: Binding affinity to wild type HIV1 TAR RNA at pH 6.8 by ethidium bromide displacement assay. The experiment is classed as nucleic-acid assay, Human immunodeficiency virus 1. The essentials: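 TAR RNA (200 nM/strand) and EtBr (5 μM) in 100 mM KCl, 10 mM SC, 0.5 mM EDTA, pH 6.8, titrated with ligand aliquots (at most 4% v/v). Fluorescence excited at 545 nm and read at 610 nm. IC50 is the ligand concentration that displaces 50% of EtBr, taken from a sigmoidal fit of fraction displaced versus log ligand concentration.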

In experiment [3] the target is Nucleic Acid. Briefly: Binding affinity to HIV1 TAR RNA U3 bulge mutant at pH 6.8 by ethidium bromide displacement assay. Format: nucleic-acid assay, Human immunodeficiency virus 1. The method, boiled down:
(§1)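 Synthetic 2′-ACE-protected TAR RNA, deprotected, heated 98 °C 5 min, then ice-cooled 15 min. TAR RNA at 200 nM/strand with ethidium bromide 5 μM in 100 mM KCl, 10 mM SC, 0.5 mM EDTA, pH 6.8. Ligand added stepwise, ≤4% v/v. Excitation 545 nm, emission 580–660 nm, intensity at 610 nm normalized. IC50 from sigmoidal fit of fraction EtBr displaced vs log ligand; association constants from Scatchard analysis.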

Experiment [4] deals with Nucleic Acid. In words: Binding affinity to HIV1 TAR RNA U3 bulge mutant at assessed as association constant at pH 6.8 by ethidium bromide displacement assay based Scatchard analysis method. Format: nucleic-acid assay. The settings on record: Human immunodeficiency virus 1. The essentials:
as §1

Experiment [5] deals with Nucleic Acid. In words: Binding affinity to HIV1 TAR RNA bulgeless mutant at pH 6.8 by ethidium bromide displacement assay. The experiment is classed as nucleic-acid assay, Human immunodeficiency virus 1. The essentials:
as §1

Experiment [6] concerns the target Nucleic Acid. Briefly: Binding affinity to HIV1 TAR RNA tetraloop mutant at pH 6.8 by ethidium bromide displacement assay. The experiment is classed as nucleic-acid assay, Human immunodeficiency virus 1. The method, boiled down: as §1
The subject of experiment [7] is Nucleic Acid. In words: Binding affinity to HIV1 TAR RNA bulgeless tetraloop mutant assessed as association constant at pH 6.8 by ethidium bromide displacement assay based Scatchard analysis method. The settings on record: Human immunodeficiency virus 1. The experiment is classed as nucleic-acid assay. The method, boiled down:
as §1

The subject of experiment [8] is Nucleic Acid. Briefly: Binding affinity to HIV1 TAR RNA tetraloop mutant assessed as association constant at pH 6.8 by ethidium bromide displacement assay based Scatchard analysis method. Format: nucleic-acid assay. The settings on record: Human immunodeficiency virus 1. The method, boiled down: as §1
The test system of experiment [9] is Nucleic Acid. Briefly: Binding affinity to HIV1 TAR RNA bulgeless mutant assessed as association constant at pH 6.8 by ethidium bromide displacement assay based Scatchard analysis method. Format: nucleic-acid assay. The settings on record: Human immunodeficiency virus 1. The method, boiled down:
as §1

Experiment [10] addresses Nucleic Acid. Briefly: Binding affinity to HIV1 TAR RNA bulgeless tetraloop mutant at pH 6.8 by ethidium bromide displacement assay. The experiment is classed as nucleic-acid assay, Human immunodeficiency virus 1. The essentials: as §1
The subject of experiment [11] is Nucleic Acid. Briefly: Induction of conformational changes in wild type HIV1 TAR RNA assessed as changes in 210 to 220 nm region using 1 molar equivalents of compound at pH 6.8 by CD spectroscopy. Format: nucleic-acid assay. The following applies: Human immunodeficiency virus 1.
Experiment [12] deals with Nucleic Acid. In words: Induction of conformational changes in wild type HIV1 TAR RNA assessed as increase in intensity in 265 nm region using 1 molar equivalents of compound at pH 6.8 by CD spectroscopy. The settings on record: Human immunodeficiency virus 1. The experiment is classed as nucleic-acid assay.

With `NC[C@@H]1O[C@H](O[C@H]2[C@@H](O)[C@H](O[C@@H]3[C@@H](O)[C@H](N)C[C@H](N)[C@H]3O[C@H]3O[C@H](CN)[C@@H](O)[C@H](O)[C@H]3N)O[C@@H]2Cn2cc(CCCCCCc3cn(C[C@H]4O[C@@H](O[C@@H]5[C@@H](O)[C@H](N)C[C@H](N)[C@H]5O[C@H]5O[C@H](CN)[C@@H](O)[C@H](O)[C@H]5N)[C@H](O)[C@@H]4O[C@H]4O[C@@H](CN)[C@@H](O)[C@H](O)[C@H]4N)nn3)nn2)[C@H](N)[C@@H](O)[C@@H]1O`, the K was determined as 6.6 ×10⁷ /M in [1]; 3.8 ×10⁶ /M in experiment [4]; 5.9 ×10⁷ /M in experiment [7]; 5 ×10⁶ /M in experiment [8]; 6.3 ×10⁷ /M in [9]. Further, the IC50 in experiment [2] came out at 126 nM; in experiment [3], 256 nM; in experiment [5], 146 nM; in [6], 214 nM; in experiment [10], 150 nM.
Regarding `C/C(CCc1cn(C[C@H]2O[C@@H](O[C@@H]3[C@@H](O)[C@H](N)C[C@H](N)[C@H]3O[C@H]3O[C@H](CN)[C@@H](O)[C@H](O)[C@H]3N)[C@H](O)[C@@H]2O[C@H]2O[C@@H](CN)[C@@H](O)[C@H](O)[C@H]2N)nn1)=C(/C)CCc1cn(C[C@H]2O[C@@H](O[C@@H]3[C@@H](O)[C@H](N)C[C@H](N)[C@H]3O[C@H]3O[C@H](CN)[C@@H](O)[C@H](O)[C@H]3N)[C@H](O)[C@@H]2O[C@H]2O[C@@H](CN)[C@@H](O)[C@H](O)[C@H]2N)nn1`, the K in experiment [1] is 1.1 ×10⁷ /M; in experiment [4] it was 2.6 ×10⁶ /M; in experiment [7], 2.8 ×10⁷ /M; in [8], 3.5 ×10⁶ /M; in experiment [9] it was 3.6 ×10⁷ /M. The IC50 is 146 nM in experiment [2]; 338 nM in experiment [3]; 142 nM in experiment [5]; 210 nM in experiment [6]; 162 nM in experiment [10].
Turning to `NC[C@@H]1O[C@H](O[C@H]2[C@@H](O)[C@H](O[C@@H]3[C@@H](O)[C@H](N)C[C@H](N)[C@H]3O[C@H]3O[C@H](CN)[C@@H](O)[C@H](O)[C@H]3N)O[C@@H]2Cn2cc(CCCCc3cn(C[C@H]4O[C@@H](O[C@@H]5[C@@H](O)[C@H](N)C[C@H](N)[C@H]5O[C@H]5O[C@H](CN)[C@@H](O)[C@H](O)[C@H]5N)[C@H](O)[C@@H]4O[C@H]4O[C@@H](CN)[C@@H](O)[C@H](O)[C@H]4N)nn3)nn2)[C@H](N)[C@@H](O)[C@@H]1O`, the K in experiment [1] was found to be 2.6 ×10⁷ /M; in experiment [4], 2.1 ×10⁶ /M; in experiment [7] it was 1.2 ×10⁷ /M; in experiment [9], 2.2 ×10⁷ /M. Also, the IC50 is 144 nM in experiment [2]; 278 nM in experiment [3]; 160 nM in [5]; 278 nM in experiment [6]; 216 nM in experiment [10].
Turning to `NC[C@@H]1O[C@H](O[C@H]2[C@@H](O)[C@H](O[C@@H]3[C@@H](O)[C@H](N)C[C@H](N)[C@H]3O[C@H]3O[C@H](CN)[C@@H](O)[C@H](O)[C@H]3N)O[C@@H]2Cn2cc(COCCCCCCCCOCc3cn(C[C@H]4O[C@@H](O[C@@H]5[C@@H](O)[C@H](N)C[C@H](N)[C@H]5O[C@H]5O[C@H](CN)[C@@H](O)[C@H](O)[C@H]5N)[C@H](O)[C@@H]4O[C@H]4O[C@@H](CN)[C@@H](O)[C@H](O)[C@H]4N)nn3)nn2)[C@H](N)[C@@H](O)[C@@H]1O`, the K in experiment [1] amounted to 7.6 ×10⁶ /M; in experiment [4], 4.8 ×10⁶ /M; in experiment [7], 7.2 ×10⁷ /M; in experiment [8], 1.4 ×10⁷ /M; in [9] it was 6.8 ×10⁷ /M. For the same molecule, the 50% inhibitory concentration (IC50) amounted to 156 nM in experiment [2]; 234 nM in experiment [3]; 108 nM in [5]; 188 nM in [6]; 106 nM in [10].
Regarding `NC[C@@H]1O[C@H](O[C@H]2[C@@H](O)[C@H](O[C@@H]3[C@@H](O)[C@H](N)C[C@H](N)[C@H]3O[C@H]3O[C@H](CN)[C@@H](O)[C@H](O)[C@H]3N)O[C@@H]2Cn2cc(-c3ccc(-c4cn(C[C@H]5O[C@@H](O[C@@H]6[C@@H](O)[C@H](N)C[C@H](N)[C@H]6O[C@H]6O[C@H](CN)[C@@H](O)[C@H](O)[C@H]6N)[C@H](O)[C@@H]5O[C@H]5O[C@@H](CN)[C@@H](O)[C@H](O)[C@H]5N)nn4)cc3)nn2)[C@H](N)[C@@H](O)[C@@H]1O`, the K in [1] turned out to be 1.5 ×10⁸ /M. The IC50 in experiment [2] was 150 nM.
`NC[C@@H]1O[C@H](O[C@H]2[C@@H](O)[C@H](O[C@@H]3[C@@H](O)[C@H](N)C[C@H](N)[C@H]3O[C@H]3O[C@H](CN)[C@@H](O)[C@H](O)[C@H]3N)O[C@@H]2Cn2cc(-c3cccc(-c4cn(C[C@H]5O[C@@H](O[C@@H]6[C@@H](O)[C@H](N)C[C@H](N)[C@H]6O[C@H]6O[C@H](CN)[C@@H](O)[C@H](O)[C@H]6N)[C@H](O)[C@@H]5O[C@H]5O[C@@H](CN)[C@@H](O)[C@H](O)[C@H]5N)nn4)c3)nn2)[C@H](N)[C@@H](O)[C@@H]1O`: the K was 1.4 ×10⁸ /M in experiment [1], 6.9 ×10⁷ /M in experiment [7], 1.3 ×10⁷ /M in experiment [8] and 1 ×10⁸ /M in [9]. For the same molecule, the outcome in experiment [11] and in experiment [12] was Active. The IC50 worked out at 110 nM in [2]; 244 nM in experiment [3]; 130 nM in experiment [5]; 180 nM in [6]; 142 nM in [10].
As to `NC[C@@H]1O[C@H](O[C@H]2[C@@H](O)[C@H](O[C@@H]3[C@@H](O)[C@H](N)C[C@H](N)[C@H]3O[C@H]3O[C@H](CN)[C@@H](O)[C@H](O)[C@H]3N)O[C@@H]2Cn2cc(COCCCCCCCCCCCCOCc3cn(C[C@H]4O[C@@H](O[C@@H]5[C@@H](O)[C@H](N)C[C@H](N)[C@H]5O[C@H]5O[C@H](CN)[C@@H](O)[C@H](O)[C@H]5N)[C@H](O)[C@@H]4O[C@H]4O[C@@H](CN)[C@@H](O)[C@H](O)[C@H]4N)nn3)nn2)[C@H](N)[C@@H](O)[C@@H]1O`, the K in experiment [1] amounted to 2.5 ×10⁷ /M; in experiment [4], 1.5 ×10⁶ /M; in experiment [7], 2.7 ×10⁷ /M; in experiment [8] it was 2 ×10⁶ /M; in experiment [9], 4.4 ×10⁷ /M. Moreover, the half-inhibitory concentration (IC50) is 144 nM in experiment [2], 326 nM in [3], 300 nM in [6] and 158 nM in [10].
As to `NC[C@@H]1O[C@H](O[C@H]2[C@@H](O)[C@H](O[C@@H]3[C@@H](O)[C@H](N)C[C@H](N)[C@H]3O[C@H]3O[C@H](CN)[C@@H](O)[C@H](O)[C@H]3N)O[C@@H]2Cn2cc(CCCc3cn(C[C@H]4O[C@@H](O[C@@H]5[C@@H](O)[C@H](N)C[C@H](N)[C@H]5O[C@H]5O[C@H](CN)[C@@H](O)[C@H](O)[C@H]5N)[C@H](O)[C@@H]4O[C@H]4O[C@@H](CN)[C@@H](O)[C@H](O)[C@H]4N)nn3)nn2)[C@H](N)[C@@H](O)[C@@H]1O`, the K turned out to be 7.1 ×10⁷ /M in experiment [1]; 6.9 ×10⁶ /M in experiment [4]; 7.5 ×10⁷ /M in experiment [7]; 1.4 ×10⁷ /M in experiment [8]; 8.9 ×10⁷ /M in experiment [9]. In addition, the IC50 in experiment [2] was determined as 118 nM; in [3] it was 224 nM; in [5] it was 134 nM; in experiment [6], 190 nM; in [10], 146 nM.
